Data from ChEMBL document CHEMBL1944565, “Exploration of α-aminophosphonate N-derivatives as novel, potent and selective inhibitors of protein tyrosine phosphatases” (Eur J Med Chem, 2012).
The source made the active and inactive calls. No cut-off for these calls is given here.

Columns and labels:
[1] = molecular target: T1, Tyrosine-protein phosphatase non-receptor type 11 (Homo sapiens, UniProt Q06124); assay: Inhibition of human SHP2 using p-nitrophenol phosphate as substrate incubated for 35 mins prior to substrate addition measured after 30 mins by spectrophotometry
T1 sequence (Q06124 whole entry): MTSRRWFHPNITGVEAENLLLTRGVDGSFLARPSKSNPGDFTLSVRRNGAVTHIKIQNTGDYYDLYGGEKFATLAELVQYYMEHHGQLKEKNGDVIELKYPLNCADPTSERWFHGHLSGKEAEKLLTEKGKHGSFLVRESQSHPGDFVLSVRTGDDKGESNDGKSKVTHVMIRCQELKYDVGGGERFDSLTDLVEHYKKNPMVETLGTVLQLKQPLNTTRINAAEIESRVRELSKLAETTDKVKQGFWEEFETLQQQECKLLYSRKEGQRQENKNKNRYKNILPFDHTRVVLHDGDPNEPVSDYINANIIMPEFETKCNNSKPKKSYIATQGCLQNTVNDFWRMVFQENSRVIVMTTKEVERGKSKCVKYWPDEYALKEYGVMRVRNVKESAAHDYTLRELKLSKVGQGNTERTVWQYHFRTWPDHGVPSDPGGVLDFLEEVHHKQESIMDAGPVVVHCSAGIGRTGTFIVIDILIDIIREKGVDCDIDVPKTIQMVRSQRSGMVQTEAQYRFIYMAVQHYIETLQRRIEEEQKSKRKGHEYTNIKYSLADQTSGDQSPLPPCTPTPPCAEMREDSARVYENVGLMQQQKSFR
Method in brief: (§1)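 Recombinant human phosphatase, expressed and purified, in 20 mM MOPS pH 7.2 with 50 mM NaCl. Preincubated with inhibitor at various concentrations for 35 min at 37 °C. p-NPP (0.1 M stock) added and reaction run about 30 min, then stopped with 2 M NaOH.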

[2] = molecular target: T2, Tyrosine-protein phosphatase non-receptor type 2 (Homo sapiens, UniProt P17706); assay: Inhibition of human TCPTP using p-nitrophenol phosphate as substrate incubated for 35 mins prior to substrate addition measured after 30 mins by spectrophotometry; method in brief: as §1
T2 sequence (P17706 whole entry): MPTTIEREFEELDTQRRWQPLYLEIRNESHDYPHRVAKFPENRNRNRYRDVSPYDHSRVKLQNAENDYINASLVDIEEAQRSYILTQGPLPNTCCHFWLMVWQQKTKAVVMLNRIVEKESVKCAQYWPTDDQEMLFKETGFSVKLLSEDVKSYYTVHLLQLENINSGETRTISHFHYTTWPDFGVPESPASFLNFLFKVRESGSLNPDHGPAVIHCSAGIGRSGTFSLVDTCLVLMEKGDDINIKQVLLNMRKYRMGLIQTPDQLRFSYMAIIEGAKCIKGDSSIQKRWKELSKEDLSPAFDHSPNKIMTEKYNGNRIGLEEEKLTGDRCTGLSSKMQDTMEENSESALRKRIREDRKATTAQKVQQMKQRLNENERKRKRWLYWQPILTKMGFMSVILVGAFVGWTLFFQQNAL

[3] = molecular target: T3, Tyrosine-protein phosphatase non-receptor type 9 (Homo sapiens, UniProt P43378); assay: Inhibition of human PTP-MEG2 using p-nitrophenol phosphate as substrate incubated for 35 mins prior to substrate addition measured after 30 mins by spectrophotometry; method in brief: as §1
T3 sequence (P43378 whole entry): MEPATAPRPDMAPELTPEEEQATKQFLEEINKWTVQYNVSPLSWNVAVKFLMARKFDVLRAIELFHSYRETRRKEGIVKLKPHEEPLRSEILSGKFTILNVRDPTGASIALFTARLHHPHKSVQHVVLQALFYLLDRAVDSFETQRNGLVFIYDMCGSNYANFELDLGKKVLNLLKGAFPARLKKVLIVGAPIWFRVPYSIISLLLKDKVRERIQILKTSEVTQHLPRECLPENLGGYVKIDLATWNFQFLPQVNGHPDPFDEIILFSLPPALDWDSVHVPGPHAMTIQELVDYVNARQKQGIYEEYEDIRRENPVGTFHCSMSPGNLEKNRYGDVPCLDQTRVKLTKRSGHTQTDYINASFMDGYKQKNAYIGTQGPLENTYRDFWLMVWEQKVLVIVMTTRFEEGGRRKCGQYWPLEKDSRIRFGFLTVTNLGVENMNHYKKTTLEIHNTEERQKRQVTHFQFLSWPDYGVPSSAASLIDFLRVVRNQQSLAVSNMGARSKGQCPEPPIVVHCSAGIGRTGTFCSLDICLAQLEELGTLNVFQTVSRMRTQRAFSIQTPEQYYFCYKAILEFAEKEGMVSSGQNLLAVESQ

[4] = molecular target: Tyrosine-protein phosphatase non-receptor type 6 (Homo sapiens, UniProt P29350); assay: Inhibition of human SHP1 using p-nitrophenol phosphate as substrate incubated for 35 mins prior to substrate addition measured after 30 mins by spectrophotometry; method in brief: as §1
Chain of Tyrosine-protein phosphatase non-receptor type 6 (P29350 whole entry): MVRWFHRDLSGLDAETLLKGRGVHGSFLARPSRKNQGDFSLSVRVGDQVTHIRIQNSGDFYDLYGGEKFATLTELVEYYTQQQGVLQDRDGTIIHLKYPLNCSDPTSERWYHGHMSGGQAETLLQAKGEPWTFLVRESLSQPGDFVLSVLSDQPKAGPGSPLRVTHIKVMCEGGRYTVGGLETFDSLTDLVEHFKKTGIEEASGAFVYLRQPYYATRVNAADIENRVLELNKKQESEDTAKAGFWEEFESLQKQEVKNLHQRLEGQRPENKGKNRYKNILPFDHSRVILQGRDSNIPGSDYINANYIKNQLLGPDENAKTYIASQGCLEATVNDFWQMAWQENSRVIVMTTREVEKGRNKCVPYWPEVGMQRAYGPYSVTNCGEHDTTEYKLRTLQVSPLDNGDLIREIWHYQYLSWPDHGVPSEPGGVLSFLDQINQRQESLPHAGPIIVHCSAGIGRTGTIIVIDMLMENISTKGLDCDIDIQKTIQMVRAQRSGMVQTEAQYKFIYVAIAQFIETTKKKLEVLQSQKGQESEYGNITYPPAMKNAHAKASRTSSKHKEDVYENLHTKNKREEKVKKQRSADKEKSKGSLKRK

[5] = molecular target: T4, Tyrosine-protein phosphatase non-receptor type 1 (Homo sapiens, UniProt P18031); assay: Inhibition of human PTP1B using p-nitrophenol phosphate as substrate incubated for 35 mins prior to substrate addition measured after 30 mins by spectrophotometry; method in brief: as §1
T4 sequence (P18031 whole entry): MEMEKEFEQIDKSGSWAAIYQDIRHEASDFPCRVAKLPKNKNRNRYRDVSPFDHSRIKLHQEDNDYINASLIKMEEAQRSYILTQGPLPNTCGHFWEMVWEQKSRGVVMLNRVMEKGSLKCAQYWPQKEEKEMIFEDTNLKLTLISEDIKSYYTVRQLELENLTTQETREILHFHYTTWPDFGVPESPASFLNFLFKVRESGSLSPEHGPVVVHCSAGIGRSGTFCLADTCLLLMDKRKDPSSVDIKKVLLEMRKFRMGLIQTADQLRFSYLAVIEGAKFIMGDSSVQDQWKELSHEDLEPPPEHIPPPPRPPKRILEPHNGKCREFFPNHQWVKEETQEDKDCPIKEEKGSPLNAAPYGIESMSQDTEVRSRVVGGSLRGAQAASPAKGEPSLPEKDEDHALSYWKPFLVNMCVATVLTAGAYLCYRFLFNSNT

[6] = molecular target: T5, Tyrosine-protein phosphatase non-receptor type 1 (Homo sapiens) (UniProt P18031)
T5 sequence (whole entry): T4 sequence (P18031 whole entry)

[7] = molecular target: T6, Tyrosine-protein phosphatase non-receptor type 9 (Homo sapiens) (UniProt P43378)
T6 sequence (whole entry): T3 sequence (P43378 whole entry)

[8] = test system: HepG2; assay: Cytotoxicity against human HepG2 cells after 48 hrs by MTT assay; format: functional, cell-based
Method in brief: (§2)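 HepG2 or MCF7 cells in DMEM with 10% FBS and penicillin/streptomycin, 37 °C, 5% CO2. Plated overnight, then exposed to a range of concentrations for 48 h with DMSO held at 1.0% in samples and control. MTT (5 mg/mL stock) added for 4 h at 37 °C, formazan dissolved in DMSO, OD read at 490 nm. Viability % = T/C × 100, averaged over six wells.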

[9] = molecular target: T5, Tyrosine-protein phosphatase non-receptor type 1 (Homo sapiens); remark: listed apart in the source
[10] = test system: HepG2; assay: Induction of necrosis in human HepG2 cells assessed as necrotic cells at 300 uM after 48 hrs by AnnexinV-FITC/PI flow cytometric analysis; format: functional
Method in brief: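 HepG2 cells grown in DMEM with 10% FBS and penicillin/streptomycin at 37 °C under 5% CO2, then exposed for 48 h to three concentrations (50, 100, 300). Cells were washed twice in ice-cold 0.85% NaCl and stained with annexin V-FITC and PI in binding buffer for 15 min in the dark at room temperature. Flow cytometry within 1 h sorted necrotic cells by annexin V binding and PI uptake; mean ± SD, n = 3.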

[11] = test system: HepG2; assay: Induction of apoptosis in human HepG2 cells at 50 uM after 48 hrs by AnnexinV-FITC/PI flow cytometric analysis; format: functional, cell-based
Method in brief: (§3)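 HepG2 cells exposed to 50, 100 or 300 μM for 48 h. Harvested, washed twice in ice-cold 0.85% NaCl, then resuspended in binding buffer with Annexin V-FITC and PI. Stained 15 min in the dark at room temperature and analysed by flow cytometry within 1 h. Viable, early/late apoptotic and necrotic fractions quantified from annexin V binding and PI uptake; mean ± SD, n = 3.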

[12] = test system: MCF7; assay: Cytotoxicity against human MCF7 cells after 48 hrs by MTT assay; format: functional, cell-based; method in brief: as §2
[13] = test system: HepG2; assay: Induction of apoptosis in human HepG2 cells assessed as apoptotic cells at 300 uM after 48 hrs by AnnexinV-FITC/PI flow cytometric analysis; format: functional; method in brief: as §3
[14] = molecular target: T5, Tyrosine-protein phosphatase non-receptor type 1 (Homo sapiens); remark: listed apart in the source
[15] = test system: HepG2; assay: Induction of apoptosis in human HepG2 cells assessed as apoptotic cells at 100 uM after 48 hrs by AnnexinV-FITC/PI flow cytometric analysis; format: functional; method in brief: as §3
[16] = test system: HepG2; assay: Induction of necrosis in human HepG2 cells assessed as necrotic cells at 100 uM after 48 hrs by AnnexinV-FITC/PI flow cytometric analysis; format: functional; method in brief: as §3

SMILES	IC50 [1] [mM]	IC50 [2] [mM]	IC50 [3] [mM]	IC50 [4] [mM]	IC50 [5] [mM]	Kic [6] [µM]	Kic [7] [µM]	Activity [8]	Ka [9] [×10⁵ /M]	Activity [10] [%]	Activity [11]	Activity [12]	Activity [13] [%]	Ka [14] [×10⁵ /M]	Activity [15] [%]	Activity [16] [%]
CCOP(=O)(O)C(N[C@@H](Cc1ccccc1)C(=O)O)c1ccccc1O (some centres not stated)	> 10	> 10	> 10	> 10	> 10											
CCOP(=O)(O)C(NCCCNC(c1ccccc1O)P(=O)(O)OCC)c1ccccc1O (configuration not stated)	> 10	> 10	> 10	> 10	> 10											
CCOP(=O)(OCC)[C@H](Nc1ccc(Cl)cc1)c1ccccc1O	> 10	0.627	0.347	> 10	0.373											
CCOP(=O)(OCC)[C@H](Nc1ccc(Br)cc1)c1ccccc1O	> 10	0.0511	0.173	> 10	0.0917	96.3										
CCOP(=O)(O)C(N[C@@H](Cc1cnc[nH]1)C(=O)O)c1ccccc1O (some centres not stated)	0.21	0.178	> 10	0.167	0.334											
CCOP(=O)(O)C(N[C@H](C(=O)O)[C@@H](C)O)c1ccccc1O (some centres not stated)	> 10	> 10	> 10	> 10	> 10											
CCOP(=O)(O)C(NCCNC(c1ccccc1O)P(=O)(O)OCC)c1ccccc1O (configuration not stated)	> 10	> 10	> 10	> 10	> 10											
CCOP(=O)(O)C(NCCCCCCNC(c1ccccc1O)P(=O)(O)OCC)c1ccccc1O (configuration not stated)	> 10	> 10	> 10	> 10	> 10											
CCOP(=O)(O)C(N[C@@H](Cc1ccc(O)cc1)C(=O)O)c1ccccc1O (some centres not stated)	> 10	> 10	> 10	> 10	> 10											
CCOP(=O)(OCC)[C@H](Nc1ccc([N+](=O)[O-])cc1)c1ccccc1O	> 10	0.239	0.291	> 10	0.217											
CCOP(=O)(O)C(N[C@@H](CO)C(=O)O)c1ccccc1O (some centres not stated)	0.191	0.123	0.0686	0.129	0.135		102									
CCOP(=O)(OCC)[C@H](Nc1ccccc1Cl)c1ccccc1O	> 10	0.178	0.146	> 10	0.137											
CCOP(=O)(O)C(NCC(=O)O)c1ccccc1O (configuration not stated)	> 10	> 10	> 10	> 10	> 10											
CCOP(=O)(O)C(N[C@@H](Cc1c[nH]c2ccccc12)C(=O)O)c1ccccc1O (some centres not stated)	> 10	> 10	> 10	> 10	> 10											
O=P(O)(O)[C@H](Nc1ccc(O)cc1)c1ccccc1O	> 10	0.0144	0.16	> 10	0.00664	4.4		Dose-dependent effect	2.27	22.7	inactive	Dose-dependent effect	69.7	2.23	7.2	1.9
CCOP(=O)(O)C(N[C@@H](C)C(=O)O)c1ccccc1O (some centres not stated)	> 10	> 10	> 10	> 10	> 10											
CCOP(=O)(O)C(N[C@@H](CS)C(=O)O)c1ccccc1O (some centres not stated)	> 10	> 10	> 10	> 10	> 10											
